For 16 compounds, MIC50 results are on record in ChEMBL document CHEMBL1155420, “Synthesis, antibacterial and antifungal activities of some carbazole derivatives” (2010).

What all share (assay type): functional
Assay [1] has as its system Candida albicans. The experiment in a line: Antifungal activity against Candida albicans ATCC 76615 after 24 hrs by two fold serial dilution method. The settings on record: ATCC 76615, 24 h. The procedure, abridged: (§1)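 Modified NCCLS microbroth dilution, with eleven compound concentrations from 0.5 to 512 µg/mL. Dilutions were inoculated and incubated at 35 °C for 24 h. MIC50 was taken as the first well showing about 50% growth reduction versus the drug-free well.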

In assay [2] the test system is Staphylococcus aureus. The experiment in a line: Antibacterial activity against Staphylococcus aureus ATCC 29213 after 24 hrs by two fold serial dilution method. The settings on record: ATCC 29213, 24 h. The procedure, abridged:
(§2)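 MICs determined by modified microbroth twofold dilution per NCCLS. Compounds were tested at 512, 256, 128, 64, 32, 16, 8, 4, 2, 1 and 0.5 µg/mL. Dilutions were inoculated and incubated at 37 °C for 24 h. A DMSO solvent control in test medium was run at the same dilutions.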

Assay [3] concerns Bacillus subtilis. Nature of the assay: Antibacterial activity against Bacillus subtilis ATCC 21216 after 24 hrs by two fold serial dilution method. The following applies: ATCC 21216, 24 h. A digest of the protocol:
as §2

Assay [4] deals with Staphylococcus aureus. The experiment in a line: Antibacterial activity against Methicillin-Resistant Staphylococcus aureus subsp. aureus N315 after 24 hrs by two fold serial dilution method. The settings on record: N315, 24 h. The procedure, abridged: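 Modified microbroth dilution following National Committee for Clinical Laboratory Standards methods. Twofold serial dilutions were set at 512, 256, 128, 64, 32, 16, 8, 4, 2, 1 and 0.5. Dilutions were inoculated with strain N315 and incubated at 37 °C for 24 h. A solvent control used medium with DMSO at the same dilutions. Read-out was the MIC.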

The test system of assay [5] is Proteus vulgaris. The experiment in a line: Antibacterial activity against Proteus vulgaris ATCC 49027 after 24 hrs by two fold serial dilution method. The settings on record: ATCC 49027, 24 h. A digest of the protocol:
as §2

In assay [6] the test system is Escherichia coli. Nature of the assay: Antibacterial activity against Escherichia coli ATCC 25922 after 24 hrs by two fold serial dilution method. The following applies: ATCC 25922, 24 h. The procedure, abridged:
as §2

The test system of assay [7] is Aspergillus fumigatus. The experiment in a line: Antifungal activity against Aspergillus fumigatus ATCC 96918 after 24 hrs by two fold serial dilution method. The settings on record: ATCC 96918, 24 h. A digest of the protocol:
as §1

Assay [8] concerns Pseudomonas aeruginosa. The experiment in a line: Antibacterial activity against Pseudomonas aeruginosa ATCC 27853 after 24 hrs by two fold serial dilution method. The following applies: ATCC 27853, 24 h. A digest of the protocol: as §2

In brackets after ≈: the same amount, converted by molar mass.

For `BrCCCCn1c2ccccc2c2ccccc21`, the MIC50 is 512 µg/mL (≈ 1690 µM) in assay [1]; 256 µg/mL (≈ 847 µM) in assay [2]; greater than 512 µg/mL in assay [3]; greater than 512 µg/mL in assay [4]; greater than 512 µg/mL in assay [5]; greater than 512 µg/mL in assay [6]. Moreover, the values for the MIC50 in assay [7] and in assay [8] were greater than 512 µg/mL and 128 µg/mL (≈ 424 µM), respectively.

For `c1ccc2c(c1)c1ccccc1n2CCCCn1cncn1`, the MIC50 in assay [1] was 2 µg/mL (≈ 6.89 µM); in assay [2], 256 µg/mL (≈ 882 µM); in assay [3], greater than 512 µg/mL; in assay [4], greater than 512 µg/mL; in assay [5] it was greater than 512 µg/mL; in assay [6], 32 µg/mL (≈ 110 µM). Moreover, the MIC50 was greater than 512 µg/mL in assay [7] and 128 µg/mL (≈ 441 µM) in assay [8].

As to `c1ccc2c(c1)c1ccccc1n2CCCCCCn1cncn1`, the MIC50 in assay [1] was 2 µg/mL (≈ 6.28 µM); in assay [2] it was 32 µg/mL (≈ 100 µM); in assay [3] it was greater than 512 µg/mL; in assay [4] it was 64 µg/mL (≈ 201 µM); in assay [5], greater than 512 µg/mL; in assay [6] it was 16 µg/mL (≈ 50.2 µM). Further, the MIC50 in assay [7] is greater than 512 µg/mL; in assay [8], 32 µg/mL (≈ 100 µM).

`Clc1ccc(C[n+]2cnn(Cc3ccc(Cn4c5ccccc5c5ccccc54)cc3)c2)c(Cl)c1.[Cl-]`: the MIC50 in assay [1] was 32 µg/mL; in assay [2], 2 µg/mL; in assay [3], 2 µg/mL; in assay [4], 8 µg/mL; in assay [5], 8 µg/mL; in assay [6], 2 µg/mL. Moreover, the MIC50 in assay [7] stood at 64 µg/mL; in assay [8] it was 4 µg/mL.

In the case of `c1ccc2c(c1)c1ccccc1n2Cc1ccc(Cn2c3ccccc3c3ccccc32)cc1`, the MIC50 in assay [1] was greater than 512 µg/mL; in assay [2], 256 µg/mL (≈ 586 µM); in assay [3], greater than 512 µg/mL; in assay [4], greater than 512 µg/mL; in assay [5], greater than 512 µg/mL; in assay [6], greater than 512 µg/mL. In addition, the MIC50 in assay [7] and in assay [8] was greater than 512 µg/mL in each case.

For `c1ccc2c(c1)c1ccccc1n2CCCCn1c2ccccc2c2ccccc21`, the MIC50 was greater than 512 µg/mL in assay [1]; greater than 512 µg/mL in assay [2]; greater than 512 µg/mL in assay [3]; greater than 512 µg/mL in assay [4]; 64 µg/mL (≈ 165 µM) in assay [5]; greater than 512 µg/mL in assay [6]. Moreover, the MIC50 in assay [7] and in assay [8] was greater than 512 µg/mL throughout.

On to `c1ccc2c(c1)c1ccccc1n2CCCCCCn1c2ccccc2c2ccccc21`, for which the MIC50 in assay [1] is greater than 512 µg/mL; in assay [2] it was 128 µg/mL (≈ 307 µM); in assay [3] it was greater than 512 µg/mL; in assay [4], greater than 512 µg/mL; in assay [5] it was greater than 512 µg/mL; in assay [6], greater than 512 µg/mL. The MIC50 in assay [7] was 256 µg/mL (≈ 615 µM); in assay [8], greater than 512 µg/mL.

`c1ccc2c(c1)c1ccccc1n2CCCCn1ccnc1`: the MIC50 in assay [1] came out at 16 µg/mL (≈ 55.3 µM); in assay [2], 2 µg/mL (≈ 6.91 µM); in assay [3], 4 µg/mL (≈ 13.8 µM); in assay [4], 4 µg/mL (≈ 13.8 µM); in assay [5], 1 µg/mL (≈ 3.46 µM); in assay [6], 8 µg/mL (≈ 27.6 µM). Further, the MIC50 in assay [7] was determined as 64 µg/mL (≈ 221 µM); in assay [8] it was 1 µg/mL (≈ 3.46 µM).

On to `c1ccc2c(c1)c1ccccc1n2CCCCCCn1ccnc1`, for which the MIC50 in assay [1] came to 16 µg/mL (≈ 50.4 µM); in assay [2], 8 µg/mL (≈ 25.2 µM); in assay [3], 8 µg/mL (≈ 25.2 µM); in assay [4], 8 µg/mL (≈ 25.2 µM); in assay [5] it was 1 µg/mL (≈ 3.15 µM); in assay [6] it was 4 µg/mL (≈ 12.6 µM). In addition, the results for the MIC50 in assay [7] and in assay [8] were 128 µg/mL (≈ 403 µM) and 1 µg/mL (≈ 3.15 µM), respectively.

As to `c1ccc2c(c1)c1ccccc1n2Cc1ccc(Cn2cncn2)cc1`, the MIC50 in assay [1] was 4 µg/mL (≈ 11.8 µM); in assay [2] it was 256 µg/mL (≈ 756 µM); in assay [3], greater than 512 µg/mL; in assay [4] it was greater than 512 µg/mL; in assay [5] it was greater than 512 µg/mL; in assay [6] it was 32 µg/mL (≈ 94.6 µM). In addition, the MIC50 in assay [7] and in assay [8] was greater than 512 µg/mL throughout.

`BrCCCCCCn1c2ccccc2c2ccccc21`: the MIC50 was greater than 512 µg/mL in assay [1]; 128 µg/mL (≈ 388 µM) in assay [2]; greater than 512 µg/mL in assay [3]; greater than 512 µg/mL in assay [4]; greater than 512 µg/mL in assay [5]; greater than 512 µg/mL in assay [6]. Further, the MIC50 is 512 µg/mL (≈ 1550 µM) in assay [7] and greater than 512 µg/mL in assay [8].

In the case of `c1ccc2c(c1)c1ccccc1n2Cc1ccc(Cn2ccnc2)cc1`, the MIC50 in assay [1] was 16 µg/mL (≈ 47.4 µM); in assay [2], 1 µg/mL (≈ 2.96 µM); in assay [3], 4 µg/mL (≈ 11.9 µM); in assay [4], 8 µg/mL (≈ 23.7 µM); in assay [5], 4 µg/mL (≈ 11.9 µM); in assay [6], 8 µg/mL (≈ 23.7 µM). Besides, the MIC50 in assay [7] is greater than 512 µg/mL; in assay [8], 1 µg/mL (≈ 2.96 µM).

With `BrCc1ccc(Cn2c3ccccc3c3ccccc32)cc1`, the MIC50 was greater than 512 µg/mL in assay [1]; 128 µg/mL (≈ 365 µM) in assay [2]; 256 µg/mL (≈ 731 µM) in assay [3]; greater than 512 µg/mL in assay [4]; 512 µg/mL (≈ 1460 µM) in assay [5]; 256 µg/mL (≈ 731 µM) in assay [6]. The MIC50 in assay [7] was greater than 512 µg/mL; in assay [8] it was 256 µg/mL (≈ 731 µM).

In the case of `O=C(N[C@H](CO)[C@H](O)c1ccc([N+](=O)[O-])cc1)C(Cl)Cl` [CHLORAMPHENICOL], the MIC50 in assay [2] was 64 µg/mL (≈ 198 µM); in assay [3], greater than 512 µg/mL; in assay [4], 8 µg/mL (≈ 24.8 µM); in assay [5], 16 µg/mL (≈ 49.5 µM); in assay [6], 64 µg/mL (≈ 198 µM); in assay [8], greater than 512 µg/mL.

Consider `OC(Cn1cncn1)(Cn1cncn1)c1ccc(F)cc1F` [FLUCONAZOLE], for which the MIC50 in assay [1] worked out at 0.5 µg/mL (≈ 1.63 µM); in assay [7] it was 512 µg/mL (≈ 1670 µM).

As for `CCn1cc(C(=O)O)c(=O)c2cc(F)c(N3CCNCC3)cc21` [NORFLOXACIN], the MIC50 is 8 µg/mL (≈ 25.1 µM) in assay [2]; 1 µg/mL (≈ 3.13 µM) in assay [3]; 1 µg/mL (≈ 3.13 µM) in assay [4]; 1 µg/mL (≈ 3.13 µM) in assay [5]; 0.5 µg/mL (≈ 1.57 µM) in assay [6]; 2 µg/mL (≈ 6.26 µM) in assay [8].

Usually MIC50 stands for an inhibitory concentration at the 50% level, which refers to growth in some studies and to a panel of isolates in others. Lower therefore signals higher susceptibility.
